Source: the M2OR odorant receptor database

Legend:
Conditions in all cases: stereoisomer not certain
O2AK2 S99N = tested on: O2AK2 S99N
How it was run: (§1)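 Transient luciferase assays in mammalian cell lines were common, though methods varied by source. The values come from published papers and their supplementary material, with extra details from the original authors when needed. Responsive refers to a measured signal the original authors judged statistically different from baseline, and non-responsive (inactive) to the remainder.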

O2T11 = tested on: O2T11
Sequence of O2T11 (as listed by the source): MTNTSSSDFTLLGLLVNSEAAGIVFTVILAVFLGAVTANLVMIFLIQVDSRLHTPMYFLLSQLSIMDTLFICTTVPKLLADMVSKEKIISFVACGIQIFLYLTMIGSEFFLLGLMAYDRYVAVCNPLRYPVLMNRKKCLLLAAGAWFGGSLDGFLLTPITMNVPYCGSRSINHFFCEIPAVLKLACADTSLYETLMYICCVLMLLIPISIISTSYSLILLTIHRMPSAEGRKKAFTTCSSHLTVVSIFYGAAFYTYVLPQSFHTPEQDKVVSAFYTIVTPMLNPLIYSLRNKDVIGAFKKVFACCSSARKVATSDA
How it was run: as §1

O2T27 L36V V134D = tested on: O2T27 L36V V134D
How it was run: as §1

O2T29 Q24R = tested on: O2T29 Q24R
Sequence of O2T29 Q24R (as listed by the source, stated change not applied): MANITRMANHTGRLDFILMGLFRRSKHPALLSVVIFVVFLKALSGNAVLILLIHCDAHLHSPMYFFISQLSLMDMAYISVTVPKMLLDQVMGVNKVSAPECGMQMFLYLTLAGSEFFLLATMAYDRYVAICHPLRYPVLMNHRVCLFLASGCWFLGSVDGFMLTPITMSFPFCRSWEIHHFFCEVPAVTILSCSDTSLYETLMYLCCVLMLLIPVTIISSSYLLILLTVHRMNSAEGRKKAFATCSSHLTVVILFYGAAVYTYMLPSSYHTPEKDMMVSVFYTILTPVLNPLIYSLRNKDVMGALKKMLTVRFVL
How it was run: as §1

O2T33 A169V = tested on: O2T33 A169V
Sequence of O2T33 A169V (as listed by the source, stated change not applied): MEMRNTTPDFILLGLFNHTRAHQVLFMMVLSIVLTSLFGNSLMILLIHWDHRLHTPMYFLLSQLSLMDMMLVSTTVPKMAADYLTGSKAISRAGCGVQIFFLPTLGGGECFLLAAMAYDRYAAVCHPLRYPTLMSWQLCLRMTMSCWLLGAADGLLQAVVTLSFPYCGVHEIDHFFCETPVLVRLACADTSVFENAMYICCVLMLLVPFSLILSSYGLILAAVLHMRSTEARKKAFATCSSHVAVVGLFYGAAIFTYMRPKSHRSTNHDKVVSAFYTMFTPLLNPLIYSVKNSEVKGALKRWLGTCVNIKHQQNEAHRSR
How it was run: as §1

O2T33 G297E I309L = tested on: O2T33 G297E I309L
How it was run: as §1

O2T34 Q6P R267P = tested on: O2T34 Q6P R267P
How it was run: as §1

O2T34 R267P = tested on: O2T34 R267P
Sequence of O2T34 R267P (as listed by the source, stated change not applied): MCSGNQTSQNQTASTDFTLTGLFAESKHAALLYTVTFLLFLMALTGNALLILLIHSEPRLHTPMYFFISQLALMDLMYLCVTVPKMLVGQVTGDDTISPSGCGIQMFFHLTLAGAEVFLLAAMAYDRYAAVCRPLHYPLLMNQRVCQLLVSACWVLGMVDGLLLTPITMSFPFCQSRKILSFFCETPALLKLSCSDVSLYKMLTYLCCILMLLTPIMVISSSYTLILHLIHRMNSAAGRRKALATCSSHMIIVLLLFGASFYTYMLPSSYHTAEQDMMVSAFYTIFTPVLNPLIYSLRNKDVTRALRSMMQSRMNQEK
How it was run: as §1

O4A47 = tested on: O4A47
Sequence of O4A47 (as listed by the source): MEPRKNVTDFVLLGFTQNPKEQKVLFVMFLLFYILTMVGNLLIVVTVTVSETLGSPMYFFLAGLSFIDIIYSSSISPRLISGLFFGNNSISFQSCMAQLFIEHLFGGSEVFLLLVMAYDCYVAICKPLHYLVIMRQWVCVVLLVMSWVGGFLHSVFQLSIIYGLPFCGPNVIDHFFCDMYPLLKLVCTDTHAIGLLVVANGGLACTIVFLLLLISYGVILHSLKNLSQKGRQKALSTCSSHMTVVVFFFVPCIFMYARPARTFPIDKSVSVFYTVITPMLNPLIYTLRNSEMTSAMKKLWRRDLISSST
How it was run: as §1

O4C46 S240F C252Y K288R = tested on: O4C46 S240F C252Y K288R
How it was run: as §1

Measured: odorant receptor agonist call;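 further: active if original authors judged signal statistically different from baseline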

Sequence of O2AK2 S99N (as listed by the source, stated change not applied): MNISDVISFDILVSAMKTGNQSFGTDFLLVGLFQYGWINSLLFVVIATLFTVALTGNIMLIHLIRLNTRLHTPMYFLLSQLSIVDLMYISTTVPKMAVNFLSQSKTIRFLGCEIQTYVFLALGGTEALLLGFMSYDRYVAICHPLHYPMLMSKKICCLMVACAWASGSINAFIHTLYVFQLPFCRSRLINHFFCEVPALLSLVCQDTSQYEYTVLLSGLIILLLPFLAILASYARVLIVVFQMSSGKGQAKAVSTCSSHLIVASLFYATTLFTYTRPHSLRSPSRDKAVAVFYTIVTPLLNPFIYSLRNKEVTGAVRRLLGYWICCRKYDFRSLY

C=CCOC(=O)Cc1ccccc1
inactive: all assays above
